Assay [1] has as its system U-266. In words: Cytotoxicity against human U266 cells after 72 hrs by fluoroskan ascent microplate reader analysis. The class given is functional, cell-based. To be noted: U-266, 72 h. Summed up: (§1)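 Cells were grown in DMEM with 10% FCS and 4 mM glutamine at 37 °C under CO2, then plated at densities suited to each line. Compounds were added as 3-fold dilutions in triplicate for 72 h.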

Another assay concerns HeLa. Kind of assay: Cytotoxicity against human HeLa cells after 72 hrs by fluoroskan ascent microplate reader analysis. In kind it is functional, cell-based. Summed up:
as §1

A further assay concerns A549. Kind of assay: Cytotoxicity against human A549 cells after 72 hrs by fluoroskan ascent microplate reader analysis. The class given is functional, cell-based. The conditions noted are these: A549, 72 h. Put shortly: as §1
Assay [2] concerns RPMI-8226. Kind of assay: Cell cycle arrest in human RPMI8226 cells assessed as accumulation at G1 phase after 24 hrs using propidium iodide and BrdU staining by flow cytometry. The class given is functional, cell-based. Summed up:
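Subconfluent cells treated 24 h at varying concentrations, pulsed with 10 μM BrdU for 30 min at 37 °C, then trypsinized, fixed in ice-cold 70% ethanol and DNA denatured in 2 M HCl. After staining with fluorescein anti-BrdU (1:50), propidium iodide (0.1 mg/mL) and RNase A (0.5 mg/mL), cells were read by flow cytometry with a 488 nm laser.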

Assay [3] has as its target Casein kinase II (Homo sapiens) (UniProt P67870+P68400+P19784). Kind of assay: Inhibition of human recombinant CK2 at 10 uM. In kind it is protein-complex assay.
The target of assay [4] is Ribosomal protein S6 kinase alpha-5 (Homo sapiens) (UniProt O75582). In words: Inhibition of human recombinant MSK1 at 10 uM.
Chain of Ribosomal protein S6 kinase alpha-5 (Homo sapiens) (O75582 whole entry, looked up): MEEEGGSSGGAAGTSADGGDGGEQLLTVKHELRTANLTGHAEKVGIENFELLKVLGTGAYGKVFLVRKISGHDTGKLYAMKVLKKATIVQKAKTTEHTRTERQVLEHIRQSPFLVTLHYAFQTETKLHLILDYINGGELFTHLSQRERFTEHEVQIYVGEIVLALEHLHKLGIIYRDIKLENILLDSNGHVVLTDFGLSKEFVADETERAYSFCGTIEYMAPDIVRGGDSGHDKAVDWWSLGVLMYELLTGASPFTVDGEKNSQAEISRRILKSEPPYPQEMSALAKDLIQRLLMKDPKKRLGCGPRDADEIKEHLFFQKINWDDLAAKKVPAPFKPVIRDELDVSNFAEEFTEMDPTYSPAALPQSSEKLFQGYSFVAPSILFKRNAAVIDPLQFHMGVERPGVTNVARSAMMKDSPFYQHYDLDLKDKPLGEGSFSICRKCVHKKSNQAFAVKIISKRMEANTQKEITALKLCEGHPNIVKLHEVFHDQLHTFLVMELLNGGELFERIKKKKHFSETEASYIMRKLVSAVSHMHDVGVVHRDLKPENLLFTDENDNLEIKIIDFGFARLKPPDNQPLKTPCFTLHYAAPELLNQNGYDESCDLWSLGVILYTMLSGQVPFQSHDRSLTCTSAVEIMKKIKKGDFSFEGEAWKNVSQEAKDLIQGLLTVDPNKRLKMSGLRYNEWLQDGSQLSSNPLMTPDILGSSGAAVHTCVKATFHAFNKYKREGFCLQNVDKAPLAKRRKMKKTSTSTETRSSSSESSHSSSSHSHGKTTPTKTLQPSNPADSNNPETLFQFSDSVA
The target in assay [5] is T1, Retinoblastoma-associated protein (Homo sapiens) (UniProt P06400).
T1 sequence (whole entry): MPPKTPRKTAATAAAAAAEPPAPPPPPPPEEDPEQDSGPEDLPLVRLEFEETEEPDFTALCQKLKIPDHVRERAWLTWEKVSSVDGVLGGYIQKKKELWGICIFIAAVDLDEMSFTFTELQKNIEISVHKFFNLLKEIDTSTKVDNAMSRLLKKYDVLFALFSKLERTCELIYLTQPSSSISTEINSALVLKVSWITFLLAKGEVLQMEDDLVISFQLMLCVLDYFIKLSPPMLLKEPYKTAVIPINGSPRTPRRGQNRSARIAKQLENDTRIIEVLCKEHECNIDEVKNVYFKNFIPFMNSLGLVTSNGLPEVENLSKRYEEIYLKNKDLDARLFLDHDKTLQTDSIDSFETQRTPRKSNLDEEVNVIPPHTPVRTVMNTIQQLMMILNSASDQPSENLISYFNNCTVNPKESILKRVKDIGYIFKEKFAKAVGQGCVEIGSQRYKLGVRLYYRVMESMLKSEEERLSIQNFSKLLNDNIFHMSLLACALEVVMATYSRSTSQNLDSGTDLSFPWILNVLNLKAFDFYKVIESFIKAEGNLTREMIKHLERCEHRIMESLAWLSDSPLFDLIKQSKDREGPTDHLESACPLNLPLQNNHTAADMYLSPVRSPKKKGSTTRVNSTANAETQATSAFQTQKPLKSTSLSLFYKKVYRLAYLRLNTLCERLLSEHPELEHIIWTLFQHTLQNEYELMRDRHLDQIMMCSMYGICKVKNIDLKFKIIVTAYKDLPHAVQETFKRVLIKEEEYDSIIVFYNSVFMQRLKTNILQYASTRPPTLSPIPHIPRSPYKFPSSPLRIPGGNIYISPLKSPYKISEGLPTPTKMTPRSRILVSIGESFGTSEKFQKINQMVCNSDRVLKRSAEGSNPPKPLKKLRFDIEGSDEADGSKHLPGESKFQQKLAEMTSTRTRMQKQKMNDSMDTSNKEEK
Kind of assay: Inhibition of retinoblastoma protein in human MCF7 cells assessed as reduction of CDK1 level at 2.5 to 40 uM after 24 hrs by immunoblotting. In kind it is cell-based. Summed up:
(§2)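 Asynchronous, exponentially growing MCF-7 cells were exposed 24 h to a range of concentrations. Total lysates were made in Laemmli buffer, run on SDS-PAGE and blotted to nitrocellulose. Membranes were probed overnight at 4 °C with specific or phosphospecific antibodies (pRb S249/T252, S780, S795, S807/811), with tubulin as loading control and ECL detection.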
Background: Immunoblotting shows a protein as a band on a membrane.

The next assay relates to HT-29. Kind of assay: Cytotoxicity against human HT-29 cells after 72 hrs by fluoroskan ascent microplate reader analysis. In kind it is functional, cell-based. The conditions noted are these: HT-29, 72 h. Summed up: as §1
Assay [6] deals with Cellular tumor antigen p53 (Homo sapiens) (UniProt P04637). Kind of assay: Induction of p53-dependent transcriptional activity in human ARN8 cells assessed as beta-galactosidase activity after 24 hrs by immunofluorescence assay. The class given is cell-based. Summed up:
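ARN8 melanoma cells stably carrying the p53-responsive pRGCΔfoslacZ reporter were exposed to inhibitors for 24 h, permeabilized with 0.3% Triton X-100 for 15 min, and given MUG substrate (final 80 μM). Fluorescence was read at 355/460 nm after 1 h. Data are mean ± SD of three independent experiments.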

The subject of the next assay is MCF7. Kind of assay: Cell cycle arrest in human MCF7 cells assessed as reduction of actively replicating DNA level at 80 uM after 24 hrs using propidium iodide and BrdU staining by flow cytometry. The class given is functional, cell-based. Summed up:
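Subconfluent MCF-7 cells were treated for 24 h at a range of concentrations. They were pulse-labelled with 10 μM BrdU for 30 min at 37 °C, then trypsinized and fixed in ice-cold 70% ethanol. DNA was denatured in 2 M HCl and neutralized with borate. Cells were stained with fluorescein anti-BrdU and with propidium iodide plus RNase A, then analysed by flow cytometry at 488 nm.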
(Incorporation of labelled thymidine or its analogues reports DNA synthesis.)

The target of assay [7] is Casein kinase I isoform alpha (Homo sapiens) (UniProt P48729). Kind of assay: Inhibition of human recombinant CK1 at 10 uM.
Chain of Casein kinase I isoform alpha (Homo sapiens) (P48729 2-337 limits assumed): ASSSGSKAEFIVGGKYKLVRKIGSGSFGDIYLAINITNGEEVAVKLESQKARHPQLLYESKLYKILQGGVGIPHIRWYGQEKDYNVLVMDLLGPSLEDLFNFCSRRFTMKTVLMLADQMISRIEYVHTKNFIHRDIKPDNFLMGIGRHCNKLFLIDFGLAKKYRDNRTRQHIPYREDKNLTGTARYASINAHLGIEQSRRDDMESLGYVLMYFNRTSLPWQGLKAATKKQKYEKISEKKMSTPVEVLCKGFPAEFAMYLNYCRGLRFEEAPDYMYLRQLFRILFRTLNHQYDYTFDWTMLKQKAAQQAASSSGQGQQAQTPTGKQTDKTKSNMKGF
For another assay, the system named is HCT-116. Kind of assay: Cytotoxicity against human HCT116 cells after 72 hrs by fluoroskan ascent microplate reader analysis. The conditions noted are these: HCT-116, 72 h. The class given is functional, cell-based. Put shortly:
as §1

Assay [8] deals with Cyclin-dependent kinase 1/cyclin B1 (Homo sapiens) (UniProt P06493+P14635). To be noted: at 10 µM.
Chain of Cyclin-dependent kinase 1/cyclin B1 (Homo sapiens) (P06493 whole entry, looked up): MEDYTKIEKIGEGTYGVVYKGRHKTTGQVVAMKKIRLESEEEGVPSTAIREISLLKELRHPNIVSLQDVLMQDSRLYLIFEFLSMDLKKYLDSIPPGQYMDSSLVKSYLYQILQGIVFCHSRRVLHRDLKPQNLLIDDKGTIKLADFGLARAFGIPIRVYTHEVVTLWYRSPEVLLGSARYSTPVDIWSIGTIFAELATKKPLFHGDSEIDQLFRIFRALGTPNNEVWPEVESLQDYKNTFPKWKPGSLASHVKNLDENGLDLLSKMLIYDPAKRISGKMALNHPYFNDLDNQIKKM
Chain of Cyclin-dependent kinase 1/cyclin B1 (Homo sapiens) (P14635 whole entry, looked up): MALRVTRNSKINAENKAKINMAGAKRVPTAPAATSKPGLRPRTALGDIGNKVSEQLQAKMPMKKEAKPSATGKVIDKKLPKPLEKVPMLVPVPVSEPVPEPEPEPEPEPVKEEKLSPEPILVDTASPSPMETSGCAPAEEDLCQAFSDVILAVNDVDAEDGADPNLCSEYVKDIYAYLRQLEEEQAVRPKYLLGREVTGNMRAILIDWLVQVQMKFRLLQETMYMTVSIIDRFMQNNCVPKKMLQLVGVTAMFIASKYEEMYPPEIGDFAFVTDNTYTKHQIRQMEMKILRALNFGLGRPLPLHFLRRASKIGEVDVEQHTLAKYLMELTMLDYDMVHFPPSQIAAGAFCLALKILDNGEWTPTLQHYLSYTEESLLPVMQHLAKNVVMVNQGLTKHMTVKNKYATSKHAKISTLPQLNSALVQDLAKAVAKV
The target of assay [9] is T1, Retinoblastoma-associated protein (Homo sapiens). Kind of assay: Inhibition of retinoblastoma protein phosphorylation at Ser249/Thr252, Ser807/811, Ser780, and Ser795 in human MCF7 cells after 24 hrs by immunoblotting. The class given is cell-based. Put shortly:
as §2

Assay [10] deals with RPMI-8226. In words: Induction of apoptosis in human RPMI8226 cells assessed as induction of PARP cleavage after 24 hrs by immunoblot analysis. The class given is functional, cell-based. Put shortly: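 RPMI-8226 cells were treated continuously for 24 h, and total lysates were made in Laemmli buffer, run on SDS-PAGE and blotted to nitrocellulose. Loading was checked with Ponceau-S. Membranes were blocked in milk or BSA, probed overnight at 4 °C with antibodies to PARP, caspase-3 and Mcl-1, then peroxidase secondary (1:2000), with ECL detection.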

Assay [11] has as its system U-266. Kind of assay: Induction of apoptosis in human U266 cells at 10 uM after 24 hrs. The class given is functional, cell-based.
A further assay has as its system U2OS. Kind of assay: Reduction of homologous recombination in human DR-U2OS-GFP cells expressing I-SceI nuclease at 5 uM after 56 hrs […] relative to control. In kind it is functional.
The target of assay [12] is Cyclin-dependent kinase 7/ cyclin H (Homo sapiens) (UniProt P51946+P50613). Kind of assay: Inhibition of human recombinant CDK7/cyclin H/MAT1 at 10 uM. In kind it is protein-complex assay.

Calls of active or inactive are those of the source. The calls are words filed in the database; no cut-off is given here.

Chain of Cellular tumor antigen p53 (Homo sapiens) (P04637 whole entry, looked up): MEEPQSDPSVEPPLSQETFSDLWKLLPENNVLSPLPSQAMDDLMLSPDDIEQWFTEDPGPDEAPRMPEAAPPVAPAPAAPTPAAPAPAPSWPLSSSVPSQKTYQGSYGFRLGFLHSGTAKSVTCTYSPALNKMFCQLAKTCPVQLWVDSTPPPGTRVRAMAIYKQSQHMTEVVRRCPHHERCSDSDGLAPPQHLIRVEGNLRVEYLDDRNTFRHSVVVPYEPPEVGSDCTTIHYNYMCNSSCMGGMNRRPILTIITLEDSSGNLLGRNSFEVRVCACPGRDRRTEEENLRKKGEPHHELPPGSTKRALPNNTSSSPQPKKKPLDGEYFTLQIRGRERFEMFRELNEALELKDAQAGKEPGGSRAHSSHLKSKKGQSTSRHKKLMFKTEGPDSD

The IC50 is the concentration at which inhibition is half-maximal. Usually inhibition stands for how much of the control response was suppressed. With `CC[C@H](CO)Nc1nc(NCc2ccccc2)c2[nH]nc(C(C)C)c2n1`, the IC50 is 4.9 µM in the assay with U-266 [1]; 6.9 µM with HeLa; 7.1 µM with A549; 6.6 µM with HT-29; 11 µM in the assay on HCT-116. For the same compound, the result with RPMI-8226 [2], with MCF7, in the assay on RPMI-8226 [10] and with U-266 [11] was Active. Besides, the inhibition in assay [3] is 19%; in assay [4], 39%; in [7], 7%; in assay [8] it was 84%; in assay [9], “Dose-dependent effect”; in [12], 96%. Further, the inhibition entry in assay [5] was “inactive”. In addition, the Activity entry in [6] is “Dose-dependent effect”. Moreover, the inhibition at 5 µM in the assay with U2OS amounted to 66%.

The record behind these values is ChEMBL document CHEMBL1765057, “Pyrazolo[4,3-d]pyrimidine bioisostere of roscovitine: evaluation of a novel selective inhibitor of cyclin-dependent kinases with antiproliferative activity” (J Med Chem, 2011).
